Data reported in ChEMBL document CHEMBL4837211, “Adamantane derivatives as potential inhibitors of p37 major envelope protein and poxvirus reproduction. Design, synthesis and antiviral activity” (Eur J Med Chem, 2021).
pIC50: −log10 of the molar value.

Columns and labels:
Vero = test: (§1) Cytotoxicity against African green monkey Vero cells assessed as reduction in cell viability by neutral red dye based colorimetric analysis; conditions: chlorocebus sabaeus, vero
Method in brief: (§2)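 Vero monolayers are grown in DMEM with 5% FBS, gentamicin and amphotericin B, and assayed in the same medium with 2% serum. Each compound is tested as 8 three-fold dilutions, starting at 1, 10 or 100 µg/ml, added before 1000 pfu/well virus. After 4 days, neutral red is added for 1.5 h, cells are washed and lysed, and OD is read. CC50 and IC50 are derived from OD values.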

cells [1] = assay type: cell-based; conditions: Cowpox virus, Vero, 96 h
[2] = system: p37 (Cowpox virus Grishak); test: Selectivity index, ratio of CC50 for African green monkey Vero cells to IC50 for inhibition of p37 in Cowpox virus Grishak infected in African green monkey Vero cells; assay type: toxicity; conditions: read-out: Ratio CC50/IC50
[3] = system: p37 (Vaccinia virus Copenhagen); test: Selectivity index, ratio of CC50 for African green monkey Vero cells to IC50 for inhibition of p37 in Vaccinia virus Copenhagen infected in African green monkey Vero cells; assay type: toxicity; conditions: read-out: Ratio CC50/IC50
[4] = system: p37 (Ectromelia virus K1); test: Selectivity index, ratio of CC50 for African green monkey Vero cells to IC50 for inhibition of p37 in Ectromelia virus K1 infected in African green monkey Vero cells; assay type: toxicity; conditions: read-out: Ratio CC50/IC50
cells [5] = assay type: cell-based; conditions: Ectromelia virus, Vero, 96 h
[6] = as §1; conditions: chlorocebus sabaeus, Vero cells; method in brief: as §2

## CC12CC3CC(C)(C1)CC(NC(=O)c1ccc(C(F)(F)F)cc1)(C3)C2
Vero
  CC50: 20.5 µM

## O=C(NNC(=O)C12CC3CC(CC(C3)C1)C2)c1ccc(C(F)(F)F)cc1
Cells [1]
  pIC50: 5.32
[2]
  selectivity ratio: > 57
[3]
  selectivity ratio: > 255
[4]
  selectivity ratio: > 273
Cells [5]
  pIC50: 6.00
[6]
  CC50: > 273 µM

## O=C(NNC1C2CC3CC1CC(Cl)(C3)C2)c1ccc(C(F)(F)F)cc1 (stereo not drawn)
Cells [1]
  pIC50: 4.98
[2]
  selectivity ratio: 20.7
[3]
  selectivity ratio: 61
[4]
  selectivity ratio: 27.5
Cells [5]
  pIC50: 5.11
[6]
  CC50: ~215 µM

## O=C(NNC12CC3CC(CC(C3)C1)C2)c1ccc(C(F)(F)F)cc1
[6]
  CC50: 2.8 µM

## C/C(=N\NC(=O)c1ccc(C(F)(F)F)cc1)C12CC3CC(CC(C3)C1)C2
Cells [1]
  pIC50: 4.92
[2]
  selectivity ratio: > 23
[3]
  selectivity ratio: > 26
[4]
  selectivity ratio: > 25
Cells [5]
  pIC50: 4.96
Vero
  CC50: > 274 µM

## CC12CC3CC(C1)CC(NC(=O)c1ccc(C(F)(F)F)cc1)(C3)C2
Cells [1]
  pIC50: 4.81
[2]
  selectivity ratio: > 19
[3]
  selectivity ratio: > 33
[4]
  selectivity ratio: > 72
Cells [5]
  pIC50: 5.39
Vero
  CC50: > 296 µM

## O=C(NNC1C2CC3CC(C2)CC1C3)c1ccc(C(F)(F)F)cc1 (stereo not drawn)
Cells [1]
  pIC50: 5.39
[2]
  selectivity ratio: > 72
[3]
  selectivity ratio: > 103
[4]
  selectivity ratio: > 118
Cells [5]
  pIC50: 5.60
[6]
  CC50: > 296 µM

## O=C(NCC12CC3CC(CC(C3)C1)C2)c1ccc(Br)cc1
[3]
  selectivity ratio: 28
[4]
  selectivity ratio: 136
Cells [5]
  pIC50: 5.76
Vero
  CC50: 238 µM

## O=C(NC12CC3CC(CC(C3)C1)C2)c1ccc(C(F)(F)F)cc1
Cells [1]
  pIC50: 6.03
[2]
  selectivity ratio: > 333
[3]
  selectivity ratio: > 2320
[4]
  selectivity ratio: > 628
Cells [5]
  pIC50: 6.31
Vero
  CC50: > 309 µM

## CCC12CC3CC(C1)CC(C(=O)NNC(=O)c1ccc(C(F)(F)F)cc1)(C3)C2
[3]
  selectivity ratio: 3.75
[6]
  CC50: 47 µM

## O=C(NC1C2CC3CC(C2)CC1C3)c1ccc(Br)cc1 (stereo not drawn)
Cells [1]
  pIC50: 4.95
[2]
  selectivity ratio: > 26.5
[3]
  selectivity ratio: > 98
[4]
  selectivity ratio: > 61
Cells [5]
  pIC50: 5.31
Vero
  CC50: > 299 µM

## O=C(NNC(=O)c1ccc(C(F)(F)F)cc1)NC12CC3CC(CC(C3)C1)C2
[3]
  selectivity ratio: 2.6
Vero
  CC50: 94.3 µM

## O=C(NC1C2CC3CC(C2)CC1C3)c1ccc(C(F)(F)F)cc1 (stereo not drawn)
Cells [1]
  pIC50: 6.02
[2]
  selectivity ratio: > 321
[3]
  selectivity ratio: > 1430
[4]
  selectivity ratio: > 543
Cells [5]
  pIC50: 6.24
Vero
  CC50: > 309 µM

## O=C(NCC12CC3CC(CC(C3)C1)C2)c1ccc(C(F)(F)F)cc1
Cells [1]
  pIC50: 5.91
[2]
  selectivity ratio: > 239
[3]
  selectivity ratio: > 1100
Vero
  CC50: > 296 µM

## CCC12CC3CC(C1)CC(NNC(=O)c1ccc(C(F)(F)F)cc1)(C3)C2
[3]
  selectivity ratio: 1.5
[6]
  CC50: 2.5 µM

## CC12CC3CC(C)(C1)CC(C(=O)NNC(=O)c1ccc(C(F)(F)F)cc1)(C3)C2
[3]
  selectivity ratio: > 8.2
[6]
  CC50: > 254 µM

## O=C(NN=C1C2CC3CC(C2)CC1C3)c1ccc(C(F)(F)F)cc1
[3]
  selectivity ratio: > 1.5
[6]
  CC50: > 297 µM

## CN(C(=O)c1ccc(C(F)(F)F)cc1)C12CC3CC(CC(C3)C1)C2
Cells [1]
  pIC50: 4.48
[2]
  selectivity ratio: > 9
[3]
  selectivity ratio: > 61
[4]
  selectivity ratio: > 48
Cells [5]
  pIC50: 5.21
Vero
  CC50: > 296 µM

## CCC12CC3CC(C1)CC(NC(=O)c1ccc(C(F)(F)F)cc1)(C3)C2
Cells [1]
  pIC50: 4.96
[2]
  selectivity ratio: > 25
[3]
  selectivity ratio: > 68
[4]
  selectivity ratio: > 25
Cells [5]
  pIC50: 4.95
Vero
  CC50: > 280 µM

## CC(NNC(=O)c1ccc(C(F)(F)F)cc1)C12CC3CC(CC(C3)C1)C2 (racemic)
[3]
  selectivity ratio: 27
[6]
  CC50: 14 µM

## O=C(NN1C(=O)[C@@H]2[C@@H]3C=C[C@@H]([C@H]4C[C@@H]34)[C@@H]2C1=O)c1ccc(C(F)(F)F)cc1 [TECOVIRIMAT]
Cells [1]
  pIC50: 8.27
[2]
  selectivity ratio: > 50000
[3]
  selectivity ratio: > 100000
[4]
  selectivity ratio: > 33000
Cells [5]
  pIC50: 8.09
Vero
  CC50: > 266 µM
